Test results from ChEMBL document CHEMBL1122499, “Structural requirements of olefinic 5-substituted deoxyuridines for antiherpes activity” (1983).
≈ marks a conversion by molar mass, not a printed value.

system: Human alphaherpesvirus 1; test: Antiviral activity against herpes simplex virus type 1 (HSV-1) determined in baby hamster kidney cells; assay type: functional; settings: not given
In short: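 Microplaque reduction with HSV-1 strain S3. Serial 0.5 log virus dilutions were inoculated onto baby hamster kidney cell monolayers in microtiter plates for infectivity end-point titration. Compound was present in the overlay (Dulbecco-modified Eagle MEM, 10% donor calf serum, 0.5% carboxymethylcellulose). MIC was the lowest concentration that cut the virus infectivity end point by at least 1 log versus the untreated control.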

| SMILES | MIC [µg/mL] |
| --- | --- |
| O=c1[nH]c(=O)n([C@H]2C[C@H](O)[C@@H](CO)O2)cc1/C=C/Br (stereo in doubt; 4) [BRIVUDINE] | 0.1 (≈ 0.3 µM) |
| O=c1[nH]c(=O)n([C@H]2C[C@H](O)[C@@H](CO)O2)cc1/C=C/Br (stereo in doubt; 2) [BRIVUDINE] | 0.005 (≈ 0.015 µM) |

same assay, conditions: Human alphaherpesvirus 1; read-out: MIC

| SMILES | MIC [µg/mL] |
| --- | --- |
| CCCC/C=C/c1cn([C@H]2C[C@H](O)[C@@H](CO)O2)c(=O)[nH]c1=O | > 100 |
| N#C/C=C/c1cn([C@H]2C[C@H](O)[C@@H](CO)O2)c(=O)[nH]c1=O | > 25 |
| CS/C=C/c1cn([C@H]2C[C@H](O)[C@@H](CO)O2)c(=O)[nH]c1=O | 0.5 (≈ 1.66 µM) |
| O=c1[nH]c(=O)n([C@H]2C[C@H](O)[C@@H](CO)O2)cc1C=C(Br)Br | 0.1 (≈ 0.243 µM) |
| COC(=O)/C(C)=C/c1cn([C@H]2C[C@H](O)[C@@H](CO)O2)c(=O)[nH]c1=O | > 100 |
| C/C=C(/C)c1cn([C@H]2C[C@H](O)[C@@H](CO)O2)c(=O)[nH]c1=O | > 100 |
| CCCCc1cn([C@H]2C[C@H](O)[C@@H](CO)O2)c(=O)[nH]c1=O | 10 (≈ 35.2 µM) |
| C/C=C/c1cn([C@H]2C[C@H](O)[C@@H](CO)O2)c(=O)[nH]c1=S | 100 (≈ 352 µM) |
| COC(=O)/C=C(\C)c1cn([C@H]2C[C@H](O)[C@@H](CO)O2)c(=O)[nH]c1=O | > 100 |
| C/C=C/Cc1cn([C@H]2C[C@H](O)[C@@H](CO)O2)c(=O)[nH]c1=O.C/C=C\Cc1cn([C@H]2C[C@H](O)[C@@H](CO)O2)c(=O)[nH]c1=O | 10 |
| CCC/C=C/c1cn([C@H]2C[C@H](O)[C@@H](CO)O2)c(=O)[nH]c1=O | > 100 |
| C/C(=C\Br)c1cn([C@H]2C[C@H](O)[C@@H](CO)O2)c(=O)[nH]c1=O | 0.1 (≈ 0.288 µM) |
| CC(C)(C)/C=C/c1cn([C@H]2C[C@H](O)[C@@H](CO)O2)c(=O)[nH]c1=O | > 10 |
| C=CCc1cn([C@H]2C[C@H](O)[C@@H](CO)O2)c(=O)[nH]c1=O | 100 (≈ 373 µM) |
| C/C(=C\Cl)c1cn([C@H]2C[C@H](O)[C@@H](CO)O2)c(=O)[nH]c1=O | > 100 |
| C/C=C\c1cn([C@H]2C[C@H](O)[C@@H](CO)O2)c(=O)nc1N | > 100 |
| CC/C=C/c1cn([C@H]2C[C@H](O)[C@@H](CO)O2)c(=O)[nH]c1=O | 0.5 (≈ 1.77 µM) |

More lines, now with the values ahead:

| MIC [µg/mL] | SMILES |
| --- | --- |
| 0.5 (≈ 1.86 µM) | C/C=C/c1cn([C@H]2C[C@H](O)[C@@H](CO)O2)c(=O)[nH]c1=O |
| 50 (≈ 187 µM) | C/C=C/c1cn([C@H]2C[C@H](O)[C@@H](CO)O2)c(=O)nc1N |
| 100 (≈ 373 µM) | C/C=C\c1cn([C@H]2C[C@H](O)[C@@H](CO)O2)c(=O)[nH]c1=O |
| 10 (≈ 32 µM) | COC(=O)/C=C/c1cn([C@H]2C[C@H](O)[C@@H](CO)O2)c(=O)[nH]c1=O |
| 50 (≈ 165 µM) | C=C(Cl)Cc1cn([C@H]2C[C@H](O)[C@@H](CO)O2)c(=O)[nH]c1=O |
| 1 (≈ 3.76 µM) | CC#Cc1cn([C@H]2C[C@H](O)[C@@H](CO)O2)c(=O)[nH]c1=O |
| 1 | C/C(Br)=C/c1cn([C@H]2C[C@H](O)[C@@H](CO)O2)c(=O)[nH]c1=O.C/C(Br)=C\c1cn([C@H]2C[C@H](O)[C@@H](CO)O2)c(=O)[nH]c1=O |
| > 100 | COC(=O)/C=C/C=C/c1cn([C@H]2C[C@H](O)[C@@H](CO)O2)c(=O)[nH]c1=O |
| 10 (≈ 35.7 µM) | CCC#Cc1cn([C@H]2C[C@H](O)[C@@H](CO)O2)c(=O)[nH]c1=O |
| > 50 | CC(C)=Cc1cn([C@H]2C[C@H](O)[C@@H](CO)O2)c(=O)[nH]c1=O |
| 50 (≈ 177 µM) | C/C=C(\C)c1cn([C@H]2C[C@H](O)[C@@H](CO)O2)c(=O)[nH]c1=O |
